# Reference: ChEMBL document CHEMBL4706563, “Triphenylethylene analogues: Design, synthesis and evaluation of antitumor activity and topoisomerase inhibitors” (Eur J Med Chem, 2020)
# Calls of active or inactive are those of the source. The rule behind the calls is not given here.
# What was measured:
# Type in all cases: functional
# HCT-116 = test: Antiproliferative activity against human HCT-116 cells assessed as growth inhibition at 10 uM relative to control; details: read-out: GI
# In short: (§1)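 Single-dose screen run by the US National Cancer Institute across its 60-human tumour cell line panel. Each compound was tested at one concentration. Percent growth inhibition was recorded for each cell line.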
# SW-620 = test: Antiproliferative activity against human SW-620 cells assessed as growth inhibition at 10 uM relative to control; details: read-out: GI
# In short: (§2)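 NCI 60 human tumour cell line panel screen. Compounds tested at a single dose and growth inhibition (%) determined for each line.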
# NCI-H322M = test: Antiproliferative activity against human NCI-H322M cells assessed as growth inhibition at 10 uM relative to control; details: read-out: GI; in short: as §1
# DU-145 = test: Antiproliferative activity against human DU-145 cells assessed as growth inhibition at 10 uM relative to control; details: read-out: GI; in short: as §1
# Hs-578T = test: Antiproliferative activity against human Hs-578T cells assessed as growth inhibition at 10 uM relative to control; details: read-out: GI; in short: as §1
# SNB-75 = test: Antiproliferative activity against human SNB-75 cells assessed as growth inhibition at 10 uM relative to control; details: read-out: GI; in short: as §2
# LOX IMVI = test: Antiproliferative activity against human LOX IMVI cells assessed as growth inhibition at 10 uM relative to control; details: read-out: GI; in short: as §1
# UO-31 = test: Antiproliferative activity against human UO-31 cells assessed as growth inhibition at 10 uM relative to control; details: read-out: GI; in short: as §2
# M14 = test: Antiproliferative activity against human M14 cells assessed as growth inhibition at 10 uM relative to control; details: read-out: GI; in short: as §1
# UACC-257 = test: Antiproliferative activity against human UACC-257 cells assessed as growth inhibition at 10 uM relative to control; details: read-out: GI; in short: as §2
# Leukemia cell = test: Antiproliferative activity against human leukemia cells
# SN12C = test: Antiproliferative activity against human SN12C cells assessed as growth inhibition at 10 uM relative to control; details: read-out: GI; in short: as §2
# [1] = Antiproliferative activity against human Melanoma cells; details: Melanoma cell line
# SK-MEL-5 = test: Antiproliferative activity against human SK-MEL-5 cells assessed as growth inhibition at 10 uM relative to control; details: read-out: GI; in short: as §2
# HCC 2998 = test: Antiproliferative activity against human HCC 2998 cells assessed as growth inhibition at 10 uM relative to control; details: read-out: GI; in short: as §1
# TK-10 = test: Antiproliferative activity against human TK-10 cells assessed as growth inhibition at 10 uM relative to control; details: read-out: GI; in short: as §2
# MOLT-4 = test: Antiproliferative activity against human MOLT-4 cells assessed as growth inhibition at 10 uM relative to control; details: read-out: GI; in short: as §1
# NCI-H23 = test: Antiproliferative activity against human NCI-H23 cells assessed as growth inhibition at 10 uM relative to control; details: read-out: GI; in short: as §1
# ACHN = test: Antiproliferative activity against human ACHN cells assessed as growth inhibition at 10 uM relative to control; details: read-out: GI; in short: as §1
# IGROV-1 = test: Antiproliferative activity against human IGROV-1 cells assessed as growth inhibition at 10 uM relative to control; details: read-out: GI; in short: as §1
# SK-OV-3 = test: Antiproliferative activity against human SK-OV-3 cells assessed as growth inhibition at 10 uM relative to control; details: read-out: GI; in short: as §2
# [2] = Antiproliferative activity against human ovarian cancer cells; details: Ovarian cancer cell line
# SF-539 = test: Antiproliferative activity against human SF-539 cells assessed as growth inhibition at 10 uM relative to control; in short: as §1
# SNB-19 = test: Antiproliferative activity against human SNB-19 cells assessed as growth inhibition at 10 uM relative to control; details: read-out: GI; in short: as §2
# [3] = Antiproliferative activity against human CNS cancer cells; details: CNS cell
# NCI-H522 = test: Antiproliferative activity against human NCI-H522 cells assessed as growth inhibition at 10 uM relative to control; details: read-out: GI; in short: as §1
# COLO 205 = test: Antiproliferative activity against human COLO 205 cells assessed as growth inhibition at 10 uM relative to control; details: read-out: GI; in short: as §1
# MDA-MB-435 = test: Antiproliferative activity against human MDA-MB-435 cells assessed as growth inhibition at 10 uM relative to control; details: read-out: GI; in short: as §1
# UACC-62 = test: Antiproliferative activity against human UACC-62 cells assessed as growth inhibition at 10 uM relative to control; in short: as §2
# SF-295 = test: Antiproliferative activity against human SF-295 cells assessed as growth inhibition at 10 uM relative to control; details: read-out: GI; in short: as §1
# NCI/ADR-RES = test: Antiproliferative activity against human NCI/ADR-RES cells assessed as growth inhibition at 10 uM relative to control; details: read-out: GI; in short: as §1
# HT-29 = test: Antiproliferative activity against human HT29 cells assessed as growth inhibition at 10 uM relative to control; details: read-out: GI; in short: as §1
# PC-3 = test: Antiproliferative activity against human PC-3 cells assessed as growth inhibition at 10 uM relative to control; details: read-out: GI; in short: as §1
# Malme-3M = test: Antiproliferative activity against human Malme-3M cells assessed as growth inhibition at 10 uM relative to control; details: read-out: GI; in short: as §1
# CAKI-1 = test: Antiproliferative activity against human CAKI-1 cells assessed as growth inhibition at 10 uM relative to control; details: read-out: GI; in short: as §1
# SK-MEL-28 = test: Antiproliferative activity against human SK-MEL-28 cells assessed as growth inhibition at 10 uM relative to control; details: read-out: GI; in short: as §2
# 786-0 = test: Antiproliferative activity against human 786-0 cells assessed as growth inhibition at 10 uM relative to control; details: read-out: GI; in short: as §1
# [4] = Antiproliferative activity against human Non-small cell lung cancer cells; details: Non-small cell lung cancer cell line
# T47D = test: Antiproliferative activity against human T47D cells assessed as growth inhibition at 10 uM relative to control; in short: as §2
# K562 = test: Antiproliferative activity against human K562 cells assessed as growth inhibition at 10 uM relative to control; in short: as §1
# MDA-MB-468 = test: Antiproliferative activity against human MDA-MB-468 cells assessed as growth inhibition at 10 uM relative to control; details: read-out: GI; in short: as §1
# [5] = Antiproliferative activity against human prostate cancer cells; details: Prostate tumor cell line
# SR = test: Antiproliferative activity against human SR cells assessed as growth inhibition at 10 uM relative to control; details: read-out: GI; in short: as §2
# HCT-15 = test: Antiproliferative activity against human HCT-15 cells assessed as growth inhibition at 10 uM relative to control; details: read-out: GI; in short: as §1
# NCI-H460 = test: Antiproliferative activity against human NCI-H460 cells assessed as growth inhibition at 10 uM relative to control; details: read-out: GI; in short: as §1
# KM12 = test: Antiproliferative activity against human KM12 cells assessed as growth inhibition at 10 uM relative to control; details: read-out: GI; in short: as §1
# OVCAR-3 = test: Antiproliferative activity against human OVCAR-3 cells assessed as growth inhibition at 10 uM relative to control; details: read-out: GI; in short: as §1
# [6] = read-out: LC50 (the source's name)
compound,measurement,setting,value
CC/C(=C(\c1ccccc1)c1ccc(OCCN(C)C)cc1)c1ccccc1 [TAMOXIFEN],inhibition of growth at 10 µM,HCT-116,73.8%
same,inhibition of growth at 10 µM,SW-620,95.1%
same,inhibition of growth at 10 µM,NCI-H322M,34%
same,inhibition of growth at 10 µM,DU-145,34.6%
same,inhibition of growth at 10 µM,Hs-578T,39.5%
same,inhibition of growth at 10 µM,SNB-75,60.1%
same,inhibition of growth at 10 µM,LOX IMVI,-43.9%
same,inhibition of growth at 10 µM,UO-31,59.7%
same,inhibition of growth at 10 µM,M14,-75%
same,inhibition of growth at 10 µM,UACC-257,-64.3%
same,GI50,Leukemia cell,2.08 µM
same,TGI,Leukemia cell,6.42 µM
same,inhibition of growth at 10 µM,SN12C,52.3%
same,GI50,[1],2.03 µM
same,TGI,[1],5.49 µM
same,inhibition of growth at 10 µM,SK-MEL-5,-95.2%
same,inhibition of growth at 10 µM,HCC 2998,83.7%
same,inhibition of growth at 10 µM,TK-10,48.1%
same,inhibition of growth at 10 µM,MOLT-4,66.7%
same,inhibition of growth at 10 µM,NCI-H23,39.7%
same,inhibition of growth at 10 µM,ACHN,39.4%
same,inhibition of growth at 10 µM,IGROV-1,58.8%
same,inhibition of growth at 10 µM,SK-OV-3,33.2%
same,GI50,[2],4.7 µM
same,TGI,[2],11.9 µM
same,CC50,[2]; [6],2.78 µM
same,growth inhibition (GI),SF-539,inactive
same,inhibition of growth at 10 µM,SNB-19,47.4%
same,GI50,[3],4.04 µM
same,TGI,[3],10.6 µM
same,CC50,[3]; [6],44.1 µM
same,inhibition of growth at 10 µM,NCI-H522,53.4%
same,inhibition of growth at 10 µM,COLO 205,-89%
same,inhibition of growth at 10 µM,MDA-MB-435,62.2%
same,growth inhibition (GI),UACC-62,inactive
same,inhibition of growth at 10 µM,SF-295,59.8%
same,inhibition of growth at 10 µM,NCI/ADR-RES,56.8%
same,inhibition of growth at 10 µM,HT-29,-11.2%
same,inhibition of growth at 10 µM,PC-3,65.6%
same,inhibition of growth at 10 µM,Malme-3M,-67.5%
same,inhibition of growth at 10 µM,CAKI-1,70.9%
same,inhibition of growth at 10 µM,SK-MEL-28,88.7%
same,inhibition of growth at 10 µM,786-0,-41%
same,GI50,[4],4.01 µM
same,TGI,[4],9.2 µM
same,CC50,[4]; [6],2.6 µM
same,growth inhibition (GI),T47D,inactive
same,growth inhibition (GI),K562,inactive
same,inhibition of growth at 10 µM,MDA-MB-468,-13.3%
same,GI50,[5],4.4 µM
same,TGI,[5],11.1 µM
same,CC50,[5]; [6],233 µM
same,inhibition of growth at 10 µM,SR,-18.9%
same,inhibition of growth at 10 µM,HCT-15,92.4%
same,inhibition of growth at 10 µM,NCI-H460,97.6%
same,inhibition of growth at 10 µM,KM12,75%
same,inhibition of growth at 10 µM,OVCAR-3,47.1%
